# Assay results of several laboratories.
# Lines come from different studies, so protocols differ.
# Target: Dual specificity protein kinase CLK3 (CLK3, Homo sapiens, UniProt P49761)
Compound,assay,conditions,endpoint,result
CCN(CC)CCNC(=O)c1c(C)[nH]c(/C=C2\C(=O)Nc3ccc(F)cc32)c1C,"enzyme activity, inhibitor",0.3 µM,inhibition,-1%
CCS(=O)(=O)c1cc2cc(C[C@](O)(CC(C)(C)c3ccc(F)cc3C(N)=O)C(F)(F)F)[nH]c2cn1,"cell-free assay, competition with immobilised ligand",1 µM,remaining binding,100%
Nc1ncnc2occ(-c3ccc(NC(=O)Nc4cc(C(F)(F)F)ccc4F)cc3)c12,"cell-free assay, inhibitor",20 µM,remaining signal,54%
Cn1c2c(c3ccc(Cl)c(Cl)c31)C(C#N)C1(CCNCC1)NC2=O (racemic),"thermal stability, DSF",10 µM,ΔTm,2.2 °C
CCOc1cc(-c2nncn2C)ccc1Nc1ncc2cc(C)nc(NCC(C)(C)C)c2n1,"enzyme activity, inhibitor, FRET",1 µM,inhibition,< 15%
CN(C)C(=O)Cn1cc(-c2nc([C@@](C)(c3ccc(-c4cnc(N)nc4)cc3)C3CC3)no2)cn1,"cell-free assay, competition with immobilised ligand",1 µM,remaining binding,100%
CNC(=O)c1cc(Oc2ccc(NC(=O)Nc3ccc(Cl)c(C(F)(F)F)c3)cc2)ccn1,"enzyme activity, inhibitor",10 µM,inhibition,13%
Cn1c2c(Cl)c(Cl)ccc2c2cc[nH]c(=O)c21,"thermal stability, DSF",10 µM,ΔTm,1.5 °C
N#CCCc1ccc2c(c1)-c1[nH]c3ccc([N+](=O)[O-])cc3c1CC(=O)N2,cell-free assay,0.5 µM,remaining signal,108%
Cc1cnc(NC2CCOCC2)nc1-n1cnc(C(=O)NC(CN)c2cc(F)cc(Cl)c2)c1 (stereo not shown),"enzyme activity, inhibitor, radiometric",1 µM,remaining activity,99%
C[C@@]1(Cc2ccc(C#N)cc2)C(=O)N(c2cc(Cl)cc(Cl)c2)c2ncc(C(=O)NC3(c4nc(C5CCC5)no4)CC3)n21,"cell-free assay, competition with immobilised ligand",1 µM,remaining binding,100%
O=C1NC(=O)c2cc(Nc3ccc(F)cc3)c(Nc3ccc(F)cc3)cc21,cell-free assay,0.5 µM,remaining signal,93.7%
COc1cc2ncnc(Nc3ccc(Oc4ccccc4)c(C)c3C)c2cc1OC,"enzyme activity, inhibitor",1 µM,inhibition,-3%
O=C(Nc1cnn(-c2csc(C(=O)NC3COC3)c2)c1)Nc1ccccc1Cl,"enzyme activity, inhibitor",5 µM,remaining activity,120%
Cn1c2c(c3ccc(Cl)c(Cl)c31)C(C#N)C1(CCCC1)NC2=O (stereo not shown),"thermal stability, DSF",10 µM,ΔTm,0.3 °C
CC(C)(C)c1nc2c(s1)c1nc(N)ncc1c1ccc(NS(=O)(=O)c3c(F)cccc3F)c(F)c12,"enzyme activity, inhibitor, radiometric",1 µM,remaining activity,82%
COc1cc(Nc2c(C#N)cnc3cc(OCCCN4CCN(C)CC4)c(OC)cc23)c(Cl)cc1Cl,cell-free assay,0.5 µM,remaining signal,94.9%
N#CC1c2c([nH]c3c(Cl)c(Cl)ccc23)C(=O)NC12CCCCC2 (racemic),"thermal stability, DSF",10 µM,ΔTm,2.1 °C
C[C@H](NC(=O)c1cnc2n1[C@](C)(Cc1ccc(C#N)cc1)C(=O)N2c1cc(Cl)c(F)c(Cl)c1)C(=O)NC1(c2ccccn2)CC1,"cell-free assay, competition with immobilised ligand",1 µM,remaining binding,96%
O=C1Nc2ccc(Cl)cc2C1=Cc1cc(Cl)c(O)c(Cl)c1,cell-free assay,0.5 µM,remaining signal,90.9%
O=C(N[C@H]1CCCCC/C=C\C2C[C@@]2(C(=O)O)NC(=O)[C@@H]2C[C@@H](Oc3ccncc3)CN2C1=O)OC1CCCC1 (stereo partly shown),"binding, competition with immobilised ligand",1 µM,remaining binding,93%
Clc1ccc(Nc2nnc(Cc3ccncc3)c3ccccc23)cc1,cell-free assay,0.5 µM,remaining signal,105%
CN(C)c1ncnc(-c2ccc3nc(Nc4cc(CN5CCN(C(=O)CC(F)(F)F)CC5)ccn4)[nH]c3c2)c1Cl,"cell-free assay, competition with immobilised ligand",1 µM,remaining binding,100%
Cc1ccc(Nc2nccc(N(C)c3ccc4c(C)n(C)nc4c3)n2)cc1S(N)(=O)=O,"enzyme activity, inhibitor",10 µM,inhibition,32%
CN1CC(Oc2cnc(C#N)cc2-c2ccn3nc(NC(=O)C4CC4)cc3c2)C1,"enzyme activity, inhibitor",1 µM,inhibition,-5%
CC/C(=N\NC(=O)NCc1cccc(O)c1)c1ccc(O)c(C)c1O,"enzyme activity, inhibitor",0.1 µM,inhibition,-1.4%
C[C@@H]1CN(c2cc(-c3nn(C)c4ccc(OC5(C)CC5)cc34)ncn2)C[C@H](C)O1,"cell-free assay, competition with immobilised ligand",1 µM,remaining binding,98%
Cn1c2c(c3ccc(Cl)c(Cl)c31)C(C#N)C(C)(C)NC2=O (stereo not shown),"thermal stability, DSF",10 µM,ΔTm,1.9 °C
CCCS(=O)(=O)Nc1ccc(F)c(C(=O)c2c[nH]c3ncc(-c4ccc(Cl)cc4)cc23)c1F,"enzyme activity, inhibitor",1 µM,inhibition,< 10%
CCC(=N\O)/C(C)=C/c1ccc(F)cc1,"cell-free assay, competition with immobilised ligand",1 µM,remaining binding,73%
CC(C)(O)[C@H]1CC[C@H](Nc2ccc3ncc(-c4cccc(C(F)(F)F)c4)n3n2)CC1,"enzyme activity, inhibitor",1 µM,remaining activity,59.3%
